ChEMBL document CHEMBL1949572, “Assessment of antiplatelet activity of 2-aminopyrimidines” (2012)

Tests used:
[1] = Antiplatelet activity in human whole blood assessed as inhibition of ADP-induced platelet aggregation at 10 ug/ml treated for 2 mins before ADP challenge measured after 6 mins by whole blood aggregometer; assay type: functional
Procedure, shortened: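 Whole blood diluted 1:1 with pre-warmed PBS (pH 7.4) at 37 °C. Stirred at 1000 rpm until baseline reached. Test sample or control added with 2 min incubation, then ADP (10 µM final) to start aggregation. Impedance (ohms) followed for 6 min, taken from lowest point to end of interval. Blood used within 4 h of collection; controls run between samples; three runs per assay.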

[2] = Ratio of compound to aspirin for human whole blood; assay type: functional, Platelet

With COc1ccc(O)c(-c2cc(-c3ccccc3Cl)nc(N)n2)c1 the inhibition at 10 µg/mL [1] was 55.1%.

With COc1ccc(O)c(-c2cc(-c3cccc(Cl)c3)nc(N)n2)c1 the inhibition at 10 µg/mL [1] was 66.8%.

For COc1ccc(-c2cc(-c3ccc(Cl)cc3)nc(N)n2)c(O)c1, the inhibition at 10 µg/mL [1] was 8.42%.

Work on CC(=O)Oc1ccccc1C(=O)O [ASPIRIN] yielded an inhibition at 10 µg/mL [1] of 37.5%.

In the case of COc1ccc(-c2cc(-c3cc(OC)ccc3O)nc(N)n2)cc1, the inhibition at 10 µg/mL [1] is reported as 64.3%.

In the case of COc1ccc(-c2cc(-c3ccc(F)cc3)nc(N)n2)c(O)c1, the inhibition at 10 µg/mL [1] is reported as 64%.

Molecule COc1ccc(-c2cc(-c3ccc(C)cc3)nc(N)n2)c(O)c1 has an inhibition at 10 µg/mL [1] of 62.8%.

In the case of COc1cccc(-c2cc(-c3ccc(OC)cc3O)nc(N)n2)c1, the inhibition at 10 µg/mL [1] is reported as 51.2%.

Molecule COc1ccc(O)c(-c2cc(-c3ccc(F)cc3)nc(N)n2)c1 has an inhibition at 10 µg/mL [1] of 8.79%.

COc1ccc(-c2cc(-c3cccc(Cl)c3)nc(N)n2)c(O)c1 showed an inhibition at 10 µg/mL [1] of 65.8%.

With COc1ccc(-c2cc(-c3ccc([N+](=O)[O-])cc3)nc(N)n2)c(O)c1 the inhibition at 10 µg/mL [1] was 58.5%.

In the case of COc1ccc(-c2cc(-c3ccc(Cl)cc3Cl)nc(N)n2)c(O)c1, the Ratio [2] is reported as 2 and the inhibition at 10 µg/mL [1] is reported as 77.5%.

Work on COc1ccc(-c2cc(-c3cccc(C)c3)nc(N)n2)c(O)c1 yielded an inhibition at 10 µg/mL [1] of 23.1%.

With CCOc1ccc(O)c(-c2cc(-c3ccccc3)nc(N)n2)c1 the inhibition at 10 µg/mL [1] was 39.9%.

Work on COc1ccc(-c2cc(-c3ccccc3)nc(N)n2)c(O)c1 yielded an inhibition at 10 µg/mL [1] of 42.7%.

In the case of COc1ccc(O)c(-c2cc(-c3ccco3)nc(N)n2)c1, the inhibition at 10 µg/mL [1] is reported as 1.46%.
